Reference: ChEMBL document CHEMBL1759912, “Ionic liquid promoted synthesis, antibacterial and in vitro antiproliferative activity of novel α-aminophosphonate derivatives” (Bioorg Med Chem Lett, 2011)
The source made the active and inactive calls. The rule behind the calls is not given here.

Legend:
Salmonella typhi = test: Antibacterial activity against ampicillin-resistant Salmonella typhi NCIM 2501 assessed as bacterial growth inhibition zone at […] after 24 hrs by disc diffusion method; assay type: functional, organism-based; conditions: Salmonella enterica subsp. enterica serovar Typhi
A549 [1] = test: Antiproliferative activity against human A549 cells; assay type: functional, cell-based
Procedure, shortened: (§1)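 A549 and SK-MEL2 cells (from NCCS Pune) grown in DMEM with 5–10% FBS, penicillin and 4 mM L-glutamine at 37 °C, 5% CO2. Plates were seeded 24 h ahead and washed with serum-free medium. Cells were exposed to 0, 2, 4, 8, 16 and 20 μM for […], then cell proliferation was estimated. Results are % cell growth, averaged from triplicate cultures run twice.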

SK-MEL-2 [2] = test: Antiproliferative activity against human SK-MEL-2 cells; assay type: functional, cell-based; procedure, shortened: as §1
A549 [3] = test: Induction of apoptosis in human A549 cells after 6 hrs; assay type: functional, cell-based
SK-MEL-2 [4] = test: Induction of apoptosis in human SK-MEL-2 cells after 6 hrs; assay type: functional, cell-based
A549 [5] = test: Antiproliferative activity against human A549 cells assessed as growth inhibition at 2 to 20 uM after 24 hrs; assay type: functional
Escherichia coli = test: Antibacterial activity against ampicillin-resistant Escherichia coli NCIM 2645 assessed as bacterial growth inhibition zone after 24 hrs by disc diffusion method; assay type: functional, organism-based
Procedure, shortened: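 Strains activated in nutrient broth, 24 h at their optimum growth temperature. Nutrient agar plates seeded with 100 μl mid-log culture. Sterile 6 mm filter paper discs each loaded with 10 μl of compound solution (10 mg/ml in DMSO, filter-sterilised) and left to diffuse 20 min. Plates incubated 24 h at growth temperature. Controls: ampicillin disc (positive), 10 μl DMSO disc (negative). Zone ≥7 mm counted as susceptible.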

| SMILES | Activity (Salmonella typhi) | IC50 (A549 [1]) [µM] | IC50 (SK-MEL-2 [2]) [µM] | Activity (A549 [3]) | Activity (SK-MEL-2 [4]) | growth inhibition (GI) (A549 [5]) [%] | Activity (Escherichia coli) |
| --- | --- | --- | --- | --- | --- | --- | --- |
| CCOP(=O)(OCC)C(Nc1ccc(I)cc1[N+](=O)[O-])c1ccc(Cl)cc1 (configuration not stated) | Active | – | – | – | – | – | – |
| CCOP(=O)(OCC)C(Nc1ccc(Cl)cc1[N+](=O)[O-])c1c[nH]c2ccccc12 (configuration not stated) | Active | 11.5 | 8.43 | Active | Active | 80 | Active |
| CCOP(=O)(OCC)C(Nc1ccc(Cl)cc1[N+](=O)[O-])c1ccc(OC)c(OC)c1 (configuration not stated) | Active | – | – | – | – | – | Active |
| CCOP(=O)(OCC)C(Nc1ccc(Cl)cc1[N+](=O)[O-])c1cccc(Cl)c1 (configuration not stated) | Active | – | – | – | – | – | Active |
